Values belong to the compound of their own block, whether it stands above or below them. The source made the active and inactive calls. The rule behind the calls is not given here. Starred links: 1 amine or outer side, 2 acyl side, 3 side chain; linkers in the order of their positions; H or OH if unused. Positions of bridges follow the written chain, without caps; N, C: chain ends. Non-standard residues stand in square brackets, D forms with d. Residues, ends and D or L forms follow the SMILES beside them. *: point of attachment. X2 = O=C(CCCC[C@@H]1SC[C@@H]2NC(=O)N[C@@H]21)NCCCOCCOCCOCCCN*; X67 = O=C(O)CCNC(=S)NCCCC[C@H](N[*:1])C(=O)[*:2]; X1 = O=C(O)[C@H](CC(=O)*)Sc1ccc2ccccc2c1; Suberoyl = O=C(CCCCCCC(=O)[*:2])[*:1]; β3hR = N=C(N)NCCC[C@H](N)CC(=O)O; Suc = O=C(CCC(=O)[*:2])[*:1]; Bz = O=C(c1ccccc1)*
What was measured:
[1] = target: T1, NAD-dependent protein deacetylase sirtuin-2 (Homo sapiens) (UniProt Q8IXJ6); experiment: Binding affinity to human recombinant N-terminal strep2-tagged SIRT2 (43 to 356 residues) expressed in Escherichia coli BL21 (DE3) at 100 uM by SDS-PAGE/LC-MS based pull down assay
T1 sequence (whole entry): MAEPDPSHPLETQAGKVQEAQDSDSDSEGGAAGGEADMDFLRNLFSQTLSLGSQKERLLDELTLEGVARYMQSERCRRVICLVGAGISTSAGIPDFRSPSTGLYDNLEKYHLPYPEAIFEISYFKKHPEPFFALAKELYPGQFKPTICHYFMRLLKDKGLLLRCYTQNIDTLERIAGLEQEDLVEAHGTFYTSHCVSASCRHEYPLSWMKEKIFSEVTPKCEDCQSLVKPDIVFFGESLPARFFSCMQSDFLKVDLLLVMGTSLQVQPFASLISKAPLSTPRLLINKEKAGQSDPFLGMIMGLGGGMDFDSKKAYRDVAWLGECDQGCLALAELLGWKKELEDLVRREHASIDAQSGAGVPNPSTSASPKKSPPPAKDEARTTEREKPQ
Procedure, shortened: (§1)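 Streptavidin agarose (0.5 ml bed volume) loaded with biotinylated inhibitor (100 µM in PBS) for 30 min, then washed with PBST. Bound protein eluted with 200 mM NaOH; eluates analysed by SDS-PAGE and LC-MS.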

[2] = target: T2, NAD-dependent protein deacylase sirtuin-5, mitochondrial (Homo sapiens, UniProt Q9NXA8); experiment: Binding affinity to human N-terminal biotinylated SIRT5 assessed as dissociation rate constant by surface plasmon resonance spectroscopy
Procedure, shortened: (§2)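 Surface plasmon resonance: N-terminally biotinylated Sirt5 (biotinylated via Trypsiligase) immobilized on a streptavidin-coated sensor chip at about 1800 RU. Biotinylated ligand injected at 50 nM in PBS (4 mM KH2PO4, 16 mM Na2HPO4, 115 mM NaCl, pH 7.4). Kinetic constants and affinity obtained by fitting to a 1:1 Langmuir binding model.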
Target sequence in this assay (Q9NXA8 37-310 limits assumed): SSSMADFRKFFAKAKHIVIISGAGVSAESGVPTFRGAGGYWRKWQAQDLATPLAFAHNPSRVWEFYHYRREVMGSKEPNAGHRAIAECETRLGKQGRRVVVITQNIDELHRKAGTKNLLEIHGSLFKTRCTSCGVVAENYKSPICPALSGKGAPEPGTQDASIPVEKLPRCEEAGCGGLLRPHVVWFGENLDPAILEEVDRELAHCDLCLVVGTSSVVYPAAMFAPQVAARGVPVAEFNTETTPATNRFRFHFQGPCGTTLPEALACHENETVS

[3] = target: T2, NAD-dependent protein deacylase sirtuin-5, mitochondrial; experiment: Competitive inhibition of human recombinant N-terminal Strep2-tagged SIRT5 expressed in Escherichia coli BL21 (DE3) using Abz-GVLK(glutaryl)AY(NO2)GV-NH2 as substrate in presence of NAD+ by fluorescence assay
Procedure, shortened: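 Continuous trypsin-coupled fluorescence assay at 37°C: 10 nM SIRT5, 500 µM NAD+, 500 nM trypsin, 5% DMSO, 0.025-5 µM substrate, 0.01-20 µM inhibitor. Buffer: 20 mM Tris, 150 mM NaCl, 5 mM MgCl2, pH 7.8. Excitation 320 nm, emission 420 nm. Measured in duplicate; IC50 determined at 0.03 µM substrate by log(inhibitor) vs normalized response fit.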
Target sequence in this assay (Q9NXA8 whole entry): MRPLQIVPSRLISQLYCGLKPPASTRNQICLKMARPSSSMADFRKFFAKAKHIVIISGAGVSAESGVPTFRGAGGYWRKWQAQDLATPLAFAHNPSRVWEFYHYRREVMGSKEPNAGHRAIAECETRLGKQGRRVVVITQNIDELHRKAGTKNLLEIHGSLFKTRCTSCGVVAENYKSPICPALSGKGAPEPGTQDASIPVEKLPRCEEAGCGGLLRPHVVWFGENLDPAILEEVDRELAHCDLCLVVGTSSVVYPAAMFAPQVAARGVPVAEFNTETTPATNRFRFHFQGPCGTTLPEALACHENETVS

[4] = target: T2, NAD-dependent protein deacylase sirtuin-5, mitochondrial; experiment: Binding affinity to human N-terminal biotinylated SIRT5 by surface plasmon resonance spectroscopy; procedure, shortened: as §2
Target sequence in this assay (Q9NXA8 whole entry): as above

[5] = target: T2, NAD-dependent protein deacylase sirtuin-5, mitochondrial; experiment: Binding affinity to human recombinant N-terminal strep2-tagged SIRT5 expressed in Escherichia coli BL21 (DE3) at 100 uM by SDS-PAGE/LC-MS based pull down assay; procedure, shortened: as §1
Target sequence in this assay (Q9NXA8 37-310 limits assumed): as the sequence (Q9NXA8 37-310 limits assumed) above

[6] = target: T2, NAD-dependent protein deacylase sirtuin-5, mitochondrial; experiment: Inhibition of human recombinant N-terminal Strep2-tagged SIRT5 expressed in Escherichia coli BL21 (DE3) using Abz-GVLK(glutaryl)AY(NO2)GV-NH2 as substrate in presence of NAD+ by fluorescence assay
Target sequence in this assay (Q9NXA8 whole entry): as the sequence (Q9NXA8 whole entry) above

[7] = target: T3, NAD-dependent protein deacetylase sirtuin-3, mitochondrial (Homo sapiens) (UniProt Q9NTG7); experiment: Binding affinity to human recombinant N-terminal strep2-tagged SIRT3 (114 to 380 residues) expressed in Escherichia coli BL21 (DE3) at 100 uM by SDS-PAGE/LC-MS based pull down assay; procedure, shortened: as §1
T3 sequence (whole entry): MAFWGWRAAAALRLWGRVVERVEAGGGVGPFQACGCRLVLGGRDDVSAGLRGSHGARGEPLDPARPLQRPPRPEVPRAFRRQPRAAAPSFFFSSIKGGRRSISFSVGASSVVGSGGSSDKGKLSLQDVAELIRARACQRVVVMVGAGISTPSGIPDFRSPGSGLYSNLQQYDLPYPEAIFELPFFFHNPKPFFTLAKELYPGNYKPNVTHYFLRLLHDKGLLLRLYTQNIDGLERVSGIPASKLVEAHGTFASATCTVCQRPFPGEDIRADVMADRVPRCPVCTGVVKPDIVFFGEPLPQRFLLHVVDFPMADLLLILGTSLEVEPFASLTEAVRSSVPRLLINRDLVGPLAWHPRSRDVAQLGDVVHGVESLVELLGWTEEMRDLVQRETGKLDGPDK

[8] = target: T2, NAD-dependent protein deacylase sirtuin-5, mitochondrial; experiment: Inhibition of recombinant human N-terminal His-tagged SIRT5 (34 to 269 residues) expressed in Escherichia coli Transetta(DE3) cells using Benzyl Lys(Succinyl)-AMC substrate after 2 hrs by fluorescence assay
Target sequence in this assay (Q9NXA8 whole entry): as the sequence (Q9NXA8 whole entry) above

[9] = target: NAD-dependent protein deacylase sirtuin-6 (Homo sapiens) (UniProt Q8N6T7); experiment: Inhibition of SIRT6 (unknown origin) up to 50 uM using Ac-EALPKK(myristoyl)TGGNH2 as substrate after 6 mins by HPLC analysis
Chain of NAD-dependent protein deacylase sirtuin-6 (Homo sapiens) (Q8N6T7 whole entry): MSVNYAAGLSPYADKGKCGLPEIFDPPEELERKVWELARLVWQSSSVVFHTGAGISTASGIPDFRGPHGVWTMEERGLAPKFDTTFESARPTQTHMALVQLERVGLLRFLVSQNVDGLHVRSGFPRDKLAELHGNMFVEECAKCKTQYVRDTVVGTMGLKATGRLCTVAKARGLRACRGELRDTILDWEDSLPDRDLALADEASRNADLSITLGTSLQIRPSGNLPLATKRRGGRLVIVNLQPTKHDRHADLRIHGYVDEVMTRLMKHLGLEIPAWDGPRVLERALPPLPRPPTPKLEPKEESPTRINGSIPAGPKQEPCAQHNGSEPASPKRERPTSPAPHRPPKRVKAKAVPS
Procedure, shortened: (§3)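 HPLC activity assay at 37°C with 0 or 50 µM inhibitor, 500 µM NAD+, 5% DMSO, 0.1 µM enzyme and 50 µM substrate, in 20 mM Tris, 150 mM NaCl, 5 mM MgCl2, pH 7.8. Incubation 8 min for SIRT1-3 and 6 min for SIRT6. Stopped with TFA-water (1:9), then analysed by reversed-phase HPLC with detection at 260 nm.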

[10] = target: T3, NAD-dependent protein deacetylase sirtuin-3, mitochondrial (Homo sapiens); experiment: Inhibition of SIRT3 (unknown origin) up to 50 uM using Bz-GVLK(acetyl)EYGV-NH2 as substrate after 8 mins by HPLC analysis; procedure, shortened: as §3
[11] = target: T1, NAD-dependent protein deacetylase sirtuin-2 (Homo sapiens); experiment: Inhibition of SIRT2 (unknown origin) up to 50 uM using Bz-GVLK(acetyl)EYGV-NH2 as substrate after 8 mins by HPLC analysis; procedure, shortened: as §3
[12] = target: T4, NAD-dependent protein deacetylase sirtuin-1 (Homo sapiens) (UniProt Q96EB6); experiment: Inhibition of SIRT1 (unknown origin) up to 50 uM using Bz-GVLK(acetyl)EYGV-NH2 as substrate after 8 mins by HPLC analysis; procedure, shortened: as §3
T4 sequence (whole entry): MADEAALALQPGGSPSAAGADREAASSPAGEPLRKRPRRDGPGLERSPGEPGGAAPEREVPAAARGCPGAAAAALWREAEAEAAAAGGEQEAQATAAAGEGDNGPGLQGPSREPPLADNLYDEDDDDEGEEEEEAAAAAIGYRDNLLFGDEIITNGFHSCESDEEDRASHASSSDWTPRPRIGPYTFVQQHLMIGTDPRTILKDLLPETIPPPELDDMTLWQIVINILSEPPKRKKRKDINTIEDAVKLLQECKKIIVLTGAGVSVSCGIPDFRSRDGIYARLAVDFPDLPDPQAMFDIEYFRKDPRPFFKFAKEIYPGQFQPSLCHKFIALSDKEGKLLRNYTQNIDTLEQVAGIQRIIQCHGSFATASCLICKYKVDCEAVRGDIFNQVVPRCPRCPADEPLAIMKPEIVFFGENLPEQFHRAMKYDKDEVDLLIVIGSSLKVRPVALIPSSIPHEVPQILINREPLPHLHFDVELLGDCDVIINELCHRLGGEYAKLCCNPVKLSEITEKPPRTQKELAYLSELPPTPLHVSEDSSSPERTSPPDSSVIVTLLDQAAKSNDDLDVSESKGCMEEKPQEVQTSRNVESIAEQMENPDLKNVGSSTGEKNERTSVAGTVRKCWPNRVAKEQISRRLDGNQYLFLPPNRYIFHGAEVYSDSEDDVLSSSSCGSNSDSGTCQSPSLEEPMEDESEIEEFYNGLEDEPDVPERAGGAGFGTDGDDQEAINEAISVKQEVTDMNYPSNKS

[13] = target: T2, NAD-dependent protein deacylase sirtuin-5, mitochondrial; experiment: Inhibition of SIRT5 (unknown origin) using GGQSLK[succ]FGKG as substrate after 30 mins
Target sequence in this assay (Q9NXA8 whole entry): as the sequence (Q9NXA8 whole entry) above

[14] = target: T2, NAD-dependent protein deacylase sirtuin-5, mitochondrial; experiment: Inhibition of human SIRT5
Target sequence in this assay (Q9NXA8 whole entry): as above

Activity [1]: inactive | koff [2]: 0.00015 s⁻¹ | Ki [3]: 13.6 nM | Kd [4]: 0.12 nM | Activity [5]: Active | IC50 [6]: 19.1 nM | Activity [7]: inactive
Structure (SMILES): CC(C)C[C@H](NC(=O)[C@@H](NC(=O)CNC(=O)CCC(=O)NCCCOCCOCCOCCCNC(=O)CCCC[C@@H]1SC[C@@H]2NC(=O)N[C@@H]21)C(C)C)C(=O)N[C@@H](CCCCNC(=O)C[C@H](Sc1ccc2ccccc2c1)C(=O)O)C(=O)N[C@@H](CCC(=O)O)C(=O)N[C@@H](Cc1ccc(O)cc1)C(=O)NCC(=O)N[C@H](C(N)=O)C(C)C ({X2-Suc}-GVLK(X1)EYGV-NH2)

IC50 [8]: 5.6 µM
Structure (SMILES): N#C/C(=C\c1ccc(-c2ccc(C(=O)O)cc2)o1)C(=O)Nc1ccc(C#N)c(F)c1

inhibition [9]: inactive | inhibition [10]: inactive | inhibition [11]: inactive | inhibition [12]: inactive | Kd [4]: 0.01 nM | IC50 [6]: 30.3 nM
Structure (SMILES): CC(C)C[C@H](NC(=O)[C@@H](NC(=O)CNC(=O)c1ccccc1)C(C)C)C(=O)N[C@@H](CCCCNC(=O)C[C@H](Sc1ccc2ccccc2c1)C(=O)O)C(=O)N[C@@H](CCC(=O)O)C(=O)N[C@@H](Cc1ccc(O)cc1)C(=O)NCC(=O)N[C@H](C(N)=O)C(C)C (Bz-GVLK(X1)EYGV-NH2)

IC50 [6]: 453000 nM | IC50 [13]: 100 nM
Structure (SMILES): O=C1c2c(O)cccc2Cc2cccc(O)c21 [ANTHRALIN]

IC50 [14]: 7.5 µM
Structure (SMILES): CC(=O)N[C@H]1CCCCNC(=O)CCCCCCC(=O)NCCCC[C@@H](C(=O)N[C@H](C(N)=O)[C@@H](C)O)NC(=O)[C@H](CCCCNC(=S)NCCC(=O)O)NC(=O)C[C@H](CCCNC(=N)N)NC1=O (Ac-K[β3hR][X67]KT-NH2; linker 1-4 via Suberoyl)
